Sampled rows, rich in hits. Any-hit rate of the full collection: about 1.6%.
RBBP9 inhibitor: human RBBP9 inhibitors, primary screen, biochemical, fluorescence polarization, FP-Rh probe, HTS; Serine hydrolase RBBP9 (Homo sapiens), O75884; recombinant RBBP9; inhibition, % at 7.94 µM; hit rate 0.2% among 220,000;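 active means inhibition above the campaign mean of all tested compounds plus 3 SD, cut at about 14% in these data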;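 further: plate controls were DMSO wells with RBBP9 for no effect and wells lacking RBBP9 protein for full effect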
Target sequence (O75884 whole entry, looked up): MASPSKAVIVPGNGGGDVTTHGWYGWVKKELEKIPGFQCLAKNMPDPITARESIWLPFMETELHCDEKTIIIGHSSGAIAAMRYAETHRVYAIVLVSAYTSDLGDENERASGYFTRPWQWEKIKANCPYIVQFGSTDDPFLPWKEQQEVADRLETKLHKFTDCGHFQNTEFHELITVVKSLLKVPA
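Material: RBBP9 protein. Amount: RBBP9 at 2.5 µM in dispensed solution, before mixing. Schedule: 30 min then 45 min, 25 °C. Medium: Tris buffer pH 8.0, NaCl, Pluronic. Measured by: fluorescence polarization. Measure: percent inhibition from mP, scaled between DMSO and no-protein wells. Replication: one well per compound.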
Yeast growth inh: growth inhibitors of yeast BB579 in restrictive medium, primary screen, yeast lifespan-shortening project, S. cerevisiae; inhibition, % at 10 µM; OD615, 48 h; hit rate 0.51% among 140,000;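 active means inhibition above a set limit, 3 SD over the mean compound inhibition, cut at about 44% in these data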
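System: Saccharomyces cerevisiae DeaD strain BB579, replicative lifespan model yeast. Buffer or medium: restrictive glucose-based CSMM-D medium. Doses: one dose, 10 µM compound with 0.25% DMSO. Timing: 4 h preincubation and 48 h exposure at 30 °C. Detection: turbidity as optical density at 615 nm. Benchmarks: amphotericin B 10 µg/mL, positive.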
NCF1 inh: p47phox/p22phox peptide binding inhibitors, primary screen, biochemical, uHTS, NADPH oxidase regulatory subunit; Neutrophil cytosol factor 1 (Homo sapiens), P14598; fluorescence polarization, 2 h; inhibition, % at 24.7 µM; hit rate 0.53% among 220,000; AID 1274, 2008;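 active means inhibition above about 30%, limit read from the data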;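 further: 0% = p47phox with labelled peptide and 100% = labelled peptide alone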
Target sequence (P14598 whole entry, looked up): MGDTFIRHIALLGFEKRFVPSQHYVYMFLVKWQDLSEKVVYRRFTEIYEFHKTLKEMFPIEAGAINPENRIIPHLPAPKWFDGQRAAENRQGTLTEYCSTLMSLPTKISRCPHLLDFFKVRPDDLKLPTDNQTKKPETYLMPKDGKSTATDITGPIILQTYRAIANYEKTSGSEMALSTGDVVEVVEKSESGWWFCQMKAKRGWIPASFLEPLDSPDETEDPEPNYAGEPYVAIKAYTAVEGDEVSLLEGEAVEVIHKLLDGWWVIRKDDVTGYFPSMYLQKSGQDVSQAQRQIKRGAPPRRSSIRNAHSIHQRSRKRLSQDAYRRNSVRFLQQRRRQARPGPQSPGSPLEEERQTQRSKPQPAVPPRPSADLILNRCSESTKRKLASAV
Yeast lifespan up: compounds extending yeast replicative lifespan, primary screen, S. cerevisiae, OD615 | S. cerevisiae growth with nicotinamide; deaD strain in restrictive glucose medium | inhibition of the nicotinamide effect, % at 10 µM | hit rate 0.68% among 130,000;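 active means inhibition above a set limit, placed 3 SD over the median of all compounds, cut at about 26% in these data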;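 further: 0% = nicotinamide-treated wells and 100% = cells grown without nicotinamide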
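Test system: DeaD-strain S. cerevisiae / Buffer or medium: restrictive glucose medium / Also added: nicotinamide 1.5 mM / Doses: one concentration, 10 µM, DMSO 0.25% / Schedule: 48 h at 30 °C / Signal: OD615 measurement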
sdo1 growth: growth rescue of sdo1-depleted yeast, primary screen, S. cerevisiae, bone marrow failure model; S. cerevisiae sdo1-depleted JHY4D growth rescue, OD600 30 h; active compounds read high; pdr5 snq2 efflux-pump mutant strain; AID 817, 2007; hit rate 0.21% among 140,000; z-score at 10 µM;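 active means z-score above 3 at both the 24 hr and the 30 hr optical density reads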;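 further: z-score against mean and SD of all compound wells on the same plate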
TbHK1 inh: Trypanosoma brucei hexokinase 1 inhibitors, primary screen, biochemical, G6PDH-coupled NADH absorbance, MLSCN library. recombinant TbHK1, G6PDH-coupled NADH A340. inhibition, % at 10 µM. hit rate 0.11% among 220,000. AID 1430, 2008;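 active means inhibition of 50% or more in the single-dose primary screen; inactive means inhibition below 50%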
* hit, by the source's call; . = no result given.

SMILES	RBBP9 inhibitor	Yeast growth inh	NCF1 inh	Yeast lifespan up	sdo1 growth	TbHK1 inh
CNC(=S)NC1CC2CCCC(C1)N2Cc1ccco1 (stereo not drawn)	-11	-37	-19	68*	1	2
CC(C)Sc1sc(C(=O)O)c(-c2ccc(Cl)cc2)c1C#N	-4	.	14	.	.	-2
O=C(NCc1cccnc1)c1cccc2c1C(=O)N(C1CCCCC1)C2	-1	-44	-11	52*	0.5	-1
O=S(=O)(c1cc(Cl)ccc1Cl)n1ccnc1	1	.	147*	.	.	3
Cc1nc2c(c(-c3ccccc3)c1C#N)C(=O)c1ccccc1-2	6	-36	-6	-17	-1.1	4
CCN1C(=O)/C(=C/c2nc3ccccc3c(=O)[nH]2)c2ccccc21	-4	-54	39*	15	-0.96	-9
O=C(Nc1nc(-c2ccccn2)cs1)C1COc2ccccc2O1 (stereo not drawn)	-2	93*	-11	-6	-3.4	23
COc1ccc(C)cc1NC(=O)C1CCCN(S(=O)(=O)c2cnc[nH]2)C1 (stereo not drawn)	-2	28	-8	-5	1.2	9
O=C(Oc1ccc(=O)n(-c2ccccc2)n1)c1ccc(F)cc1	-10	.	-1	.	.	1
CC1CC(=O)c2c(cc3c(-c4c(O)cc(O)c5c(O)c6c(cc45)OC(C)CC6=O)c(O)cc(O)c3c2O)O1 (stereo not drawn)	26*	.	7	.	.	-40
Nc1ncnc(Nc2c(F)cccc2F)n1	9	.	-11	.	.	1
O=C(CN1C(=O)COc2ccc(Cl)cc21)Nc1ccc2c(c1)OCCO2	-5	-32	-8	-7	-0.33	-6
COc1cc(NC(=O)C(C)C)ccc1NC(=O)c1ccco1	-2	-3	125*	-11	1.7	-6
O=C(CSc1nnc(Cc2ccccc2)n1-c1ccc(F)cc1)N1CCOCC1	8	-2	-4	-26	0.47	-7
CC1=NOC(=O)/C1=C\c1ccc(-c2ccc(Cl)cc2Cl)o1	-5	45*	21	5	-0.89	25
CCOC(=O)CS(=O)(=O)c1nc(-c2ccc(F)cc2)cc(C(F)(F)F)n1	-7	-44	-6	67*	-1.5	-2
Cc1ccccc1-n1nnnc1SCC(=O)NCC1CCCO1 (stereo not drawn)	-10	.	4	.	.	3
O=S(=O)(CCSc1nc2ccccc2o1)c1nc2ccccc2s1	2	-39	-30	4	-1.4	11
O=C(C1=C(O)C(=O)N(CCc2ccccc2)C1c1cccnc1)c1ccco1 (stereo not drawn)	2	-21	-9	3	-0.95	-29
CCOC(=O)c1c(C)oc2c1c(CN1CCN(C(=O)OCC)CC1)c(O)c1ccccc12	0	-23	13	-8	-2	19
O=C(CNC(=O)c1ccc(F)cc1)Nc1ccccc1C(F)(F)F	-7	.	4	.	.	1
CCn1c(-c2ccccc2O)n[nH]c1=S	0	-14	33*	1	1.5	-1
Cc1oc(-c2ccc(Cl)cc2)nc1CN1CCC(C(=O)N2CCc3ccccc3C2)CC1	-8	-56	45*	-3	-0.86	-17
COc1ccc(N=Nc2ccc(O)c3ncccc23)cc1	4	.	6	.	.	-45
CCCCOC(=O)CSc1nc2c(c(=O)[nH]c(=O)n2C)n1C/C=C(\C)Cl	-5	-13	0	87*	0.7	43
SMILES	RBBP9 inhibitor	Yeast growth inh	NCF1 inh	Yeast lifespan up	sdo1 growth	TbHK1 inh
CC(C)(C)c1ccc(C(=O)NC(=S)NNC(=O)c2cccs2)cc1	-5	67*	-7	-5	-1.4	-11
Cc1ccc(CSc2nnc(C)c(=O)[nH]2)cc1	-3	.	67*	.	.	2
CCOc1ccc(C(=O)NCC(=O)Nc2ccc(N3CCOCC3)cc2)cc1OCC	0	.	-8	.	.	1
Cn1cccc1Cc1nnc(SCC(N)=O)n1CCc1ccccc1	-1	-26	89*	-5	2.2	-2
Cc1cc2c(s1)c1cnn(CC(=O)NCCc3ccccc3)c(=O)c1n2C	-4	-36	30*	0	-0.57	3
O=C(N/N=C/c1ccc([N+](=O)[O-])o1)c1cc2c(ccc3ccccc32)o1	-10	.	30*	.	.	-13
CCC(=O)NC(c1ccc(C)cc1)c1cc([N+](=O)[O-])c2cccnc2c1O (stereo not drawn)	-2	85*	-6	-4	-0.69	14
Cc1cc2cc3c(cc2nc1SCC(=O)O)OCCO3	-1	-16	-8	-21	-0.45	-1
O=Cc1cc2ccccc2nc1SCc1ccc(Cl)cc1	-9	-27	-19	34*	-0.89	6
CCCCCC(=O)N1CCN(CCN=CC2=C(O)CC(c3ccc(OC)cc3)CC2=O)CC1 (stereo not drawn)	6	-3	5	8	0.87	33
O=C(/C(=N\O)n1cncn1)c1ccc(Cl)cc1Cl	-8	.	-4	.	.	-1
CCc1ccc(S(=O)(=O)/N=C2/C=C(Sc3ncn[nH]3)C(=O)c3ccccc32)cc1	3	-24	55*	7	-0.37	38
O=C(/C(=C/c1ccccc1)n1cncn1)c1ccc(Cl)cc1Cl	-9	12	10	49*	-1.2	16
Cc1ccc(SCC(=O)Nc2ccc(C(=O)Nc3ccc(O)cc3)cc2)cc1	0	.	-2	.	.	-5
COc1ccc(N2C(=O)CCC(C(=O)NCc3cccnc3)C2c2ccc(OC)c(OC)c2)cc1 (stereo not drawn)	0	-42	200*	-10	1.6	-2
CCOC(=O)C(=O)Nc1cc(C(=O)OC)cc(C(=O)OC)c1	-12	.	0	.	.	4
COc1ccc(NC(=O)C2CCCC2)cn1	-4	.	-10	.	.	0
O=C1c2ccccc2C(=O)c2c1cccc2N1CCCC1	3	5	5	-6	0.25	-6
O=C(NC(=S)NNC(=O)c1cccs1)c1ccco1	-2	-16	-23	29*	0.35	-21
COc1ccc(Br)cc1C1Nc2ccccc2C(=O)N1NC(=O)c1ccncc1 (stereo not drawn)	-1	16	1	-5	1.3	-2
Cn1c(=O)cc2c3c(c(N4CCCCC4)ccc31)C(=O)c1ccccc1-2	10	.	34*	.	.	-11
COc1ccc(-c2ccc3c(N)c(C(=O)c4ccc(OC)c(OC)c4)sc3n2)cc1	-10	6	13	-4	0.49	-28

Screening results from PubChem BioAssay.
